Measured values from publication PMC3103606 (Chemico-biological interactions, 2011).

Experiments:
Type in all cases: biochemical
ALDH2 = molecular target: T1, ALDH2 (Homo sapiens, UniProt P05091); assay: Isoenzyme selectivity: ALDH2 dehydrogenase activity; details: 10 μM concentration, aldehyde oxidation
T1 sequence (P05091 18-517): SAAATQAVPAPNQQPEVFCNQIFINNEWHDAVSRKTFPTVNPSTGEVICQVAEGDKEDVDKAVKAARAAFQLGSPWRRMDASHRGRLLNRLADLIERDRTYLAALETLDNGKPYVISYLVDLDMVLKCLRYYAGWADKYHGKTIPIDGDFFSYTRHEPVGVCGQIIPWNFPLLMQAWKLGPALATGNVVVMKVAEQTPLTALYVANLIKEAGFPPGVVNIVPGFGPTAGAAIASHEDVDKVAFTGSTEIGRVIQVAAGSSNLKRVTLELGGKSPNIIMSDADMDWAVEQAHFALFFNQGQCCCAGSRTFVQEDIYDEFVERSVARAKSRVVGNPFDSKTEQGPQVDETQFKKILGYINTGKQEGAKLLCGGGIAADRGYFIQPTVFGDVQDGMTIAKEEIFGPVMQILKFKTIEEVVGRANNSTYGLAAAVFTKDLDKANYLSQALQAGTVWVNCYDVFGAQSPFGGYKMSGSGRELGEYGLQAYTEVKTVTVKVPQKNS

ALDH3A1 [1] = molecular target: T2, ALDH3A1 (Homo sapiens, UniProt P30838); assay: ALDH3A1 dehydrogenase assay; details: read-out: (Dehydrogenase assay) IC50; ALDH3A1, 1 mM benzaldehyde, […] NADP+, pH 7.5
T2 sequence (P30838 1-453): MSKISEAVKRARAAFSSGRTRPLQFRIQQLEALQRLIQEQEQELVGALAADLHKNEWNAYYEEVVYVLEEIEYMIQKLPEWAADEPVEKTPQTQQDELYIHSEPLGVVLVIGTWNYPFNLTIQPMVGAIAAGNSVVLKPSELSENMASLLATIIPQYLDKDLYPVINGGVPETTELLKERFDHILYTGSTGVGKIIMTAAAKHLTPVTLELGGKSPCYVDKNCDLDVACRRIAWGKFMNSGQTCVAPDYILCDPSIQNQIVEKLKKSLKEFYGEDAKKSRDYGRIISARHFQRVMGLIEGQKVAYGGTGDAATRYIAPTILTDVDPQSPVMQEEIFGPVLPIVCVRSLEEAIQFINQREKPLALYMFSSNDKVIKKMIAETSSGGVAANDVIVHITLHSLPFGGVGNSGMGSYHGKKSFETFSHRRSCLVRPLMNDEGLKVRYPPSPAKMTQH

ALDH3A1 [2] = molecular target: T2, ALDH3A1; assay: ALDH3A1 esterase assay; details: read-out: (Esterase assay) IC50; ALDH3A1, 0.8 mM para-nitrophenylacetate, pH 7.5
How it was run: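 Reactions used nickel-NTA/Q-sepharose-purified recombinant ALDH3A1 at 180 nM in 25 mM sodium HEPES. Inhibitor was preincubated with enzyme for 2 min, and 0.8 mM para-nitrophenylacetate then started the reaction. para-Nitrophenol formation was read spectrophotometrically at 405 nm (ε 18,000 M−1cm−1).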

ALDH1A1 = molecular target: T3, ALDH1A1 (Homo sapiens, UniProt P00352); assay: Isoenzyme selectivity: ALDH1A1 dehydrogenase activity; details: 10 μM concentration, aldehyde oxidation
T3 sequence (P00352 1-501): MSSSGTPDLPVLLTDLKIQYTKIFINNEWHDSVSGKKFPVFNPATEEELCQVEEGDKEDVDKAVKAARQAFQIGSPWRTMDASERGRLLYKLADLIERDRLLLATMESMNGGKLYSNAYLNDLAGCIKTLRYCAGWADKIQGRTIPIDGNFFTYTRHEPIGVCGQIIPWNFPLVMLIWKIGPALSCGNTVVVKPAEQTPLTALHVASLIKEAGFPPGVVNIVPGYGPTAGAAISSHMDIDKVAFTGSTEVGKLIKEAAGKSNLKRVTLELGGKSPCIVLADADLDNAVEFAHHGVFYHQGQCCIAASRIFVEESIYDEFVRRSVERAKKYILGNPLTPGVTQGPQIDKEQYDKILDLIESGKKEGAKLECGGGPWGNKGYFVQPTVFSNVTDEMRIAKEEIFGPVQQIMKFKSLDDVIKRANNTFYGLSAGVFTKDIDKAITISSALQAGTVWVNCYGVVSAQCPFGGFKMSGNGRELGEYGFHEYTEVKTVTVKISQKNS

| inhibition of ALDH2 (ALDH2) | IC50 (ALDH3A1 [1]) [µM] | IC50 (ALDH3A1 [2]) [µM] | inhibition of ALDH1A1 (ALDH1A1) | SMILES |
| --- | --- | --- | --- | --- |
| less than 10% | 5 | 0.5 | less than 10% | CC(=O)Nc1ccc(Nc2ccc(S(C)(=O)=O)cc2[N+](=O)[O-])cc1 [CB29] |
| – | 1.5 | 1 | – | CCSc1nnc2c(n1)OC(C(=O)c1ccc(OC)cc1)Nc1ccccc1-2 (centres unmarked) [CD5] |
| – | 6.3 | 2.2 | – | CCOC(=O)CN1C(=O)C(O)(CC(=O)c2ccncc2)c2ccccc21 (centres unmarked) [CD8] |
